From the EternaBench riboswitch data

System: MS2 coat protein
Experiment: apparent Kd, MS2 coat protein; higher = weaker binding; RNA-MaP array; FMN 200 µM where present
In short: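 In 100 mM Tris-HCl pH 7.5, 80 mM KCl, 4 mM MgCl2, BSA, DTT, yeast tRNA and Tween-20, SNAP-549-labelled MS2 coat protein was titrated from 0.7 or 1.5 nM, doubling to 3 µM, over designs transcribed by stalled E. coli RNA polymerase on Illumina sequencing-chip clusters. This was done first without ligand, then with ligand held constant. After green signal was normalised to red-channel RNA signal and control-cluster median Fmax, the apparent Kd was taken as the median of filtered per-cluster binding-curve fits.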

[1] = designed as: ON switch for flavin mononucleotide, no ligand
[2] = ligand present: flavin mononucleotide, designed as: ON switch for flavin mononucleotide
[3] = designed as: OFF switch for flavin mononucleotide, no ligand
[4] = ligand present: flavin mononucleotide, designed as: OFF switch for flavin mononucleotide

| Sequence | apparent Kd [1] [nM] | apparent Kd [2] [nM] | apparent Kd [3] [nM] | apparent Kd [4] [nM] |
| --- | --- | --- | --- | --- |
| AGGAUAGGAAACUUUGUCCAUUGUACAGAAGGCCAACAUGAGGAUCACCCAUGUAAGAAAAGGAUGGAGGAUAUGUAUAGGGCC | 25.8 | 12.3 | – | – |
| UUACGUCCCAUUUACAUGAGGAUCACCCAUGUCGAAAGACAUGAGGAUAUGCUACCUAAUUGGUAGCAGAAGGCAUGGACGUCG | 662 | 347 | – | – |
| UUUACAUGAGGAUCACCCAUGUUUAGAAAGAUUGGUUUAGGUGAGGAUAUACAUGAUAAUGAAUUGUAGAAGGCACUGGGUACA | 30.1 | 24 | – | – |
| CAGAAUUGAGGAUAUGAUCAAUUUAACAUGAGGAUCACCCAUGUAUGGGAAUGAUUCUGAUCAGAAGGCGAUUCUU | – | – | 1290 | 910 |
| AACCGACAUGAGGAUCACCCAUGUCAGGAUAUGGACUGACAUCGAAAGGAUGGAGGAACCAGAAGGGACUGGGC | – | – | 37.1 | 81.6 |
| ACCACGAUAGCGAUAUGAUCGAGAGAUCAUGUCGCUAUUUUUAGAAGGACAUGAGGAUCACCCAUGUAGGAUAUGGGACGUGGA | 24.7 | 10.3 | – | – |
| ACUAGAUGAGGAUAUGCAUAUUUUCGUGUUCUUCUAGAUUAACAUGAGGAUCACCCAUGUAGAAGGCGUCUGGC | – | – | 18.6 | 33.8 |
| UUAUUAUAUGUAGGAUAUGCAUAUUAUUAUUAUGCAGAAGGACAUGAGGAUCACCCAUGUAUAUUAUUAUUAUAUGUUAUAUAU | – | – | 25.5 | 36.9 |
| CUGUCCCAAGGAUAUACAUCAGUCCCAGGGUGCCGCAUAAGACAUGAGGAUCACCCAUGUAGAAGGUGGAGACC | – | – | 96.7 | 92.6 |
| AAACAGCGAAGAUAAUAAUGAAUACAUGAGGAUCACCCAUGUAAGGAUAUCGUCAGGAAUACUGACGAGAAGGUACAUACGCUG | – | – | 16 | 22.4 |
| CUAUCUUAUGAGAAGGCGAUCAUGAAACAUGAUCGAGGAUAUCAUGUAAACAUGAGGAUCACCCAUGUAUGGGUAUUAUGGUAG | 175 | 57.1 | – | – |
| CUUUUGUGAGGAUAUUAGUAGUAAAUAAAUAAAAUUACUACUGAGAAGGCACAUGAGGAUCACCCAUGUUUCUC | – | – | 32.4 | 284 |
| ACCAUUUACUAAUCGUCUAUACAUGAGGAUCACCCAUGUUAUGAGGAUAUCGUCGUGAAACACGACGAGAAGGCAUAGCAUUCG | – | – | 32.2 | 132 |
| GGUACGCAUGUAGGAUAUCGAGCUCAAAGAGCUCGAGAAGGACAUGAGGAUCACCCAUGUCCUCACAGACAGUGAGGGCGUACC | – | – | 18 | 26.5 |
| UUAAUUAUACAAGGAUAUCUAUUGUAAUUUCGUCUUACAUGAGGAUCACCCAUGUUAAUAUUUUUAGAGAAGGUGUAUUUUCAG | 113 | 63.7 | – | – |
| UCAAGAAGGCAGAAGGGUCCUCACAUGAGGAUCACCCAUGUAGAUAUGGAUAGGAUAUGUCUAGAGAAGUGUUGCUCUAAGGGU | 1050 | 159 | – | – |
| UUUUUCUCAGGAUAUACAUGAGGAUCACCCAUGUAUAUUAGUGAUAAUACAUGGGAAUGUAGAAGGGAGCUCAU | – | – | 164 | 123 |
| UCUGCUCGAGGAUAUACAUGAGGAUCACCCAUGUAACCCAGAAGCAUGGCCUCAGGAUGUAGAAGGCGACGCUA | – | – | 17.3 | 37.5 |
| CAGUGCUGUUGAGAGGAUAUGCGGCGACGGACAUGAGGAUCACCCAUGUUAGCGACAGCGUUGCGGCAGAAGGCUCUGCCCACUG | 11.2 | 10.4 | – | – |
| GAGCGAAAGCUCAAUGUCGAUAGCAGAAGGACAUGAAAAUACAUGAAAACAUGAGGAUCACCCAUGUAGGAUAUGCUAUCGACU | – | – | 8.75 | 89.4 |
| ACAUCGUGAGACAUGAGGAUCACCCAUGUGUGAUAGUGGGCACAGGAUAUCCAAAUUUGGAAUUUGGAGAAGGGUGAUCGUUAA | 72.1 | 68.6 | – | – |
| ACAAGUUUGUAGAAGGACGACUAAUUUGUAUUCGUAGGAUAUACUAUUUACAUGAGGAUCACCCAUGUUUUUAUGGAACAAUGU | – | – | 11.9 | 16.2 |
| UGAUCACAUGAGGAUCACCCAUGUCAGGAUAUCGUCACUGGAGCUUCGGCUCCAGUGACGAGAAGGGAUAUAAU | – | – | 91.5 | 197 |
| GCAUGUCUUAAGGAUAUGCUUUGGCGUGAGCCGGCAGAAGGUAAGACAUGAGGAUCACCCAUGUUUUCCUAAAA | – | – | 20.5 | 140 |
| UUUUAACAUGAGGAUCACCCAUGUGAGGAUAUCGAAAUUUAUAUUAAUAUUAUUAAAUCGAGAAGGCACAUUUU | – | – | 102 | 97.4 |
| UAAUAUUUAUGAUAUUAUUACAUUAGAAGGCUAGACAUGUGGAUACAUGAGGAUCACCCAUGUAUAGAGGAUAUAGACAUAUAG | – | – | 25.8 | 42.6 |
| CCAGGCUUCGAGAAGGACAUGAGGAUCACCCAUGUGCGUGUGAAGCAGCCGUGAGGCUGCAUCAUGUAGGAUAUCGGAGUCUGA | – | – | 71.8 | 396 |
| GCUGGUCAAGGAUAUGCAAUCGUGCUUCGGCACGUAAGAUCACAUGAGGAUCACCCAUGUAGAAGGUGACCAGC | – | – | 22.5 | 59.8 |

| Sequence | apparent Kd [1] [nM] | apparent Kd [2] [nM] | apparent Kd [3] [nM] | apparent Kd [4] [nM] |
| --- | --- | --- | --- | --- |
| GGUGCGUUUGUGAGGAUAUGCUGGUCCUUGGAUCAGCAGAAGGCACAUGAGGAUCACCCAUGUGGUGUCGUCCC | – | – | 348 | 44.7 |
| CAGGAUAGAGGAUAUACAUAGAUACAGAUUCAUGUGGUCCUACAUGAGGAUCACCCAUGUAGAAGGCUAUCCUG | – | – | 166 | 30 |
| UACCAAUUUUUGGUAUUACACUAUGAGGAUAUCAUAUAUGAAUACAUGAGGAUCACCCAUGUGUGUGAGAAGGCAUAAUUUAUA | 28.1 | 10.5 | – | – |
| ACAAAUGGAGGAUAUACAUGAGGAUCACCCAUGUAUAUCCUACAUAUGUGAUCUUUAUGUAGAAGGCCAUUUGA | – | – | 12.2 | 11.5 |
| GUAGAGUAAGGAUAUGCUGAAUAGGAUAGAAUGGUUAGAAAGUAGAAGGUACAUGAGGAUCACCCAUGUAAUGU | – | – | 24.9 | 25.7 |
| GUGUCUAACUAGAAGGCCGUAUGCAAAGCAUACGGAGGAUAUGGGUUCCGGAAACGGACAUGAGGAUCACCCAUGUGGCACAAA | 94.3 | 13.4 | – | – |
| CAGUGCUGUUGAGAGGAUAUGCGGCGACGGACAUGAGGAUCACCCAUGUUAGCGACAGCGUUGCGGCAGAAGGCUCUGCCCGCUG | 21 | 13.7 | – | – |
| AGAGCCUCGUGAGGAUAUACAUGAGGAUCACCCAUGUAAAUGAAUGAACGGUGGAAACACCGAAUGUAGAAGGCACGAGGCUCA | – | – | 37.9 | 223 |
| GAAGCACAUGAGGAUCACCCAUGUGAGGAUAUCCGUCUGGUCCGGCCGGGCCAGUACCGGAGAAGGCGCGUCGA | – | – | 34.7 | 29.7 |
| UUAAUUAUACAAGGAUAUCUAUUGUAGUUUCGACUUACAUGAGGAUCACCCAUGUUUUUAUGUUUAGAGAAGGUGUAUUUUCAG | 104 | 77.3 | – | – |
| GAUUGACAUGAGGAUCACCCAUGUGAGGAUAUCGGCCGGACCUUGUUAGCUUCCAUCGCGAGAAGGCACAUAGG | – | – | 28.1 | 37.1 |
| UAUUUUGAAGUAGGAUAUCAACACACAUGAGGAUCACCCAUGUUAGAUGUGGAUGUUGUAUGUUAUGAGAAGGACUUCGAUUCG | – | – | 20.6 | 76.4 |
| ACAUGAGGAUCACCCAUGUUAAAUGAGGAUAUAUGACUGCACAUGAGGUUCACCCAUGUUCUACCGUAGAAGGUAUAAAUAAUU | 71.7 | 76.1 | – | – |
| UCCGUGUGAGGAUAUUACGCUGUUCGGGAAACGCUCAUAGGUAAGAAGGCACAUGAGGAUCACCCAUGUCCAUA | – | – | 23.7 | 54.8 |
| GUCGGAAACGACAAAAGUAGCAUAGGAGAAGGCAUGUCAUAAGACAUGAGGAUCACCCAUGUGCAUGAGGAUAUCCUAUGCUAC | 5.53 | 4.98 | – | – |
| GCGUAAUAGGUGUAGCUAGUCGUGCAAGAAGGGUGGUGAACAUGAGGAUCACCCAUGUGGUCAGUACAGGAUAUUGCUAUACGA | 561 | 162 | – | – |
| UUGAAGAUAGGAUAUACGAGGAGAGGAGAGAGAAGGUGAGGACAUGAGGAUCACCCAUGUAGAAGGAUCAGGAA | – | – | 81.5 | 62.5 |
| GUAGCUAUCGGAGGAUAUUCAUACCGGAAACGGACAUGAGGAUCACCCAUGUCGCGAAAGCGUUGGGAGAAGGCCGAUAGCUAC | 237 | 21.4 | – | – |
| AUCAGCUCGUCAGGAUAUACGUCACUGCGACAGCAGUGUGGUAAGAUCACAUGAGGAUCACCCAUGUAGAAGGGACGAGCUGAU | – | – | 14.2 | 297 |
| CUGUGACGGUGCGCAAGUGGACGGAGAAGGCAGACAUGAGGAUCACCCAUGUGAGCCUGCUAUUCUGAGGAUAUCCGUUCGUAC | – | – | 27 | 132 |
| AAGAGAAAAGCAGGAUAUCUAUUGGCUCCUUAACAUGAGGAUCACCCAUGUAGAGAAGGGCUAAGACCGACUCUUCGGAGUUGA | – | – | 7.07 | 20.6 |
| UGAUAGGACAGAGGAUAUACGUAUAAUUACCUCUACAUGAGGAUCACCCAUGUAGAAGGCUGUCCUAUCUAAGUCGGAAACGAC | – | – | 5.99 | 6.88 |
| UCACUUCGUGAGGAUAUGCAAGGACUAUGACUGGUAGAAGGCACGACAUGAGGAUCACCCAUGUCUGUGGGUCC | – | – | 17 | 18.3 |
| GACGAGGGAGGAUAUGCACGAGGGAUAUCUGACAUGCCUAUACAUGAGGAUCACCCAUGUAGAAGGCCCAGAUA | – | – | 10.6 | 13.1 |
| UUGAGGUGCAAGAAGGAUCACAUGAGGAUCACCCAUGUAAUAUAAAGUCUCGAGAUUUUAUAUUGAUAGGAUAUUGCACCGAAC | 42.2 | 6.26 | – | – |
| AAAAGACAUGAGGAUCACCCAUGUCAAGACGUGGGAGGAUAUGUAUGGAAACCAGACUGUACAGAAGGCCUCUGUC | 57 | 70.5 | – | – |
| GGAAAUCAUGUAGGAUAUGCAUGGCGAAGCUACGCAGAAGGACAUGAGGAUCACCCAUGUUAUAGCUACCCGUUACGGUGGCAA | – | – | 131 | 119 |
